RORA act: RORA (human) activation; CHO-K1 Gal4-RORA LBD luciferase reporter, luminescence; percent increase over mock-subtracted basal signal; 65,000 tested, 1.5% active; P35398; AID 560; activation, % at 10 µM;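 active means activation above the mean of all tested compounds plus 3 SD, cut at about 49% in these data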;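 further: 0% = DMSO-treated RORA cells and 100% = added signal equal to DMSO minus mock-transfected cells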
ERa SRC1 inh: ER-alpha (human) coactivator binding inhibition. P03372. TR-FRET ER-alpha LBD / SRC-1 peptide, estradiol-bound. inhibition, % at 25.6 µM. 86,000 tested, 1.7% active; in the data active means inhibition above about 50%;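 further: 0% = receptor plus peptide control and 100% = peptide only without receptor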
BAP1 block: human BAP1 deubiquitinase inhibition | Q92560 | recombinant BAP1, Ub-AMC hydrolysis fluorescence kinetic; active compounds read low | calls only at 20 µM | 72,000 tested, 0.48% active;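 active means activity remaining at or below 50% of control, provided the compound also passes the data quality filters; inactive means the rest, including low values that fail the filters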;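 further: 100% = DMSO wells rate and 0% = substrate alone blank rate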
SF-1 act: activates the human nuclear receptor SF-1; Q13285; CHO-K1 Gal4-SF-1 LBD luciferase reporter; % increase over DMSO SF-1-specific signal; activation, % at 10 µM; 65,000 tested, 1.9% active; AID 522;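 active means activation above the mean activation of all tested compounds plus 3 SD, cut at about 50% in these data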
Target sequence (Q13285 whole entry, looked up, the tested form may be a part): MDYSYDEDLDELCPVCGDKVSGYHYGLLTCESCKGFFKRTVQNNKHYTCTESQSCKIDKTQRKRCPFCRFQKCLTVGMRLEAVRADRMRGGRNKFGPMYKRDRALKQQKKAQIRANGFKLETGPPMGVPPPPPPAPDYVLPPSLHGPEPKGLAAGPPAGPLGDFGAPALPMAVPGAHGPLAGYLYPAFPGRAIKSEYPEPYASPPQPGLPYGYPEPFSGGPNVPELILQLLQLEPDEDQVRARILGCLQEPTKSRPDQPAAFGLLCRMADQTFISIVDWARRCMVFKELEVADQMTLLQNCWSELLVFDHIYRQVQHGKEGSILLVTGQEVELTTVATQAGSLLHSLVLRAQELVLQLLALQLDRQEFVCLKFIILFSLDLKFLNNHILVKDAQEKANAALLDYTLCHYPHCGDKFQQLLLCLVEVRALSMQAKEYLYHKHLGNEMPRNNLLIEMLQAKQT
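Material: Transient Gal4-SF-1 LBD reporter, CHO-K1 | Input: 4,000 cells/well | Dosing: One dose, 10 µM compound, 1% DMSO | Incubation: 20 h compound treatment, 37 °C | Detection: SteadyLite luciferase luminescence | Evaluation: Percent activation relative to DMSO median and mock-transfected background | Benchmarks: DMSO-treated SF-1-transfected cells as negative, DMSO-treated mock-transfected cells lacking SF-1 as background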
ERa coact pot: enhances coactivator binding to human estrogen receptor alpha; coactivator binding (% of control), % at 25.6 µM; TR-FRET ERalpha-LBD/SRC-Cy5 coactivator binding, 2 h; 100 = basal binding, no effect; P03372; 86,000 tested, 1.3% active; in the data active means activity above about 200%;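 further: binding measured in presence of low estradiol as agonist stimulus; 0% = peptide alone without receptor and 100% = receptor with peptide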
ERb SRC1 inh: blocks coactivator binding to human estrogen receptor beta; Q92731; TR-FRET ER-beta LBD / SRC1-Cy5 peptide binding; receptor agonist-loaded with 1 µM estradiol; inhibition, % at 25.6 µM; 86,000 tested, 1.3% active; AID 633;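 active means compounds whose percent inhibition of the receptor-coactivator binding signal exceeds about 50% in the single-dose screen, limit read from the data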;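 further: 0% = receptor plus peptide wells without compound and 100% = peptide-only wells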
* hit, by the source's call; [ ] = another dose, or the depositor's remark. Sampled rows, rich in hits. Any-hit rate of the full collection: about 5.1%.

`Oc1c(Cl)cc(Cl)c2c1NCCC2` gave RORA act 7.7, ERa SRC1 inh 89.0*[fluorescence artefact?], BAP1 block inactive, SF-1 act -10.4, ERa coact pot 32.5 and ERb SRC1 inh 69.6*[fluorescence artefact?].
For O=C1c2ccccc2-c2onc3ccc(NCCCn4ccnc4)c1c23 the results were RORA act 11.1, ERa SRC1 inh 69.9*[fluorescence artefact?], BAP1 block inactive, SF-1 act 28.2, ERa coact pot 89.1 and ERb SRC1 inh 27.0.
Screening CCCOC(=O)C1=C(C)N(C)C(=O)NC1c1ccc(O)c(OC)c1 (configuration not stated) returned BAP1 block inactive.
CCC(=O)N1c2ccccc2-c2nnc(SC)nc2OC1c1ccc(N(C)C)cc1 (configuration not stated) was read as RORA act 26.4, ERa SRC1 inh -4.7, BAP1 block inactive, SF-1 act 1.9, ERa coact pot 98.2 and ERb SRC1 inh -5.7.
`COc1ccc(C(=O)Nc2ccc(Cl)cn2)cc1Cl` gave RORA act 48.0, ERa SRC1 inh 0.8, BAP1 block inactive, SF-1 act 45.4, ERa coact pot 104.8 and ERb SRC1 inh 8.2.
Screening CO/N=C/NC(=O)NOCc1ccc(Cl)cc1Cl returned ERa SRC1 inh 7.3, ERa coact pot 92.5 and ERb SRC1 inh 8.5.
CCOC(=O)CC(=O)CSc1nc2c(cc1C#N)CCC2 was read as ERa SRC1 inh -10.5, ERa coact pot 108.6 and ERb SRC1 inh 1.5.
`CCOC(=O)Cn1nc(-c2ccc(Cl)cc2)cc1N` gave RORA act 16.3, ERa SRC1 inh -8.2, BAP1 block inactive, SF-1 act 1.3, ERa coact pot 119.5 and ERb SRC1 inh -5.8.
Screening CC1(C)Cc2c(sc(NC(=O)c3ccc(Br)o3)c2C#N)CO1 returned RORA act 9.3, ERa SRC1 inh -3.9, BAP1 block inactive, SF-1 act 62.3*, ERa coact pot 112.2 and ERb SRC1 inh -7.2.
Screening COc1cc(NCCCCCCCN)c2ncccc2c1 returned ERa SRC1 inh 77.6*[fluorescence artefact?], ERa coact pot 38.0 and ERb SRC1 inh 39.0.
For N#Cc1c(SCC(=O)OCc2ccccc2)nsc1SCC(=O)OCc1ccccc1 the results were ERa SRC1 inh 3.1, ERa coact pot 108.5 and ERb SRC1 inh -3.1.
Screening CCOn1c(=O)c(-c2cc3ccccc3o2)[n+]([O-])c2ccccc21 returned RORA act 60.0*, ERa SRC1 inh -5.2, BAP1 block inactive, SF-1 act 97.4*, ERa coact pot 125.8 and ERb SRC1 inh -17.4.
Screening Cc1cc([N+](=O)[O-])cc2sc(NC(=O)C3CCCCC3)nc12 returned BAP1 block inactive.
`COc1ccc(-n2c(SCC(=O)Nc3sc4c(c3C#N)CCCC4)nnc2-c2ccccc2OC)cc1` gave ERa SRC1 inh -1.8, ERa coact pot 101.5 and ERb SRC1 inh -6.4.
Screening O=C(NCSc1ccncn1)c1ccccc1 returned RORA act -5.1, BAP1 block inactive and SF-1 act 13.6.
CCOC(=O)c1ccc(CC(=O)c2ccc(O)cc2O)o1 was read as ERa SRC1 inh -1.1, ERa coact pot 14.6 and ERb SRC1 inh 5.9.
For Cc1ccc2c(c1)C(=O)CCN2 the results were ERa SRC1 inh -9.2, ERa coact pot 106.3 and ERb SRC1 inh -5.7.
For Nc1nc(-c2nc3ccccc3[nH]2)cs1 the results were RORA act 7.1, ERa SRC1 inh -3.2, BAP1 block inactive, SF-1 act 23.1, ERa coact pot 99.2 and ERb SRC1 inh 5.9.
`CCOC(=O)c1sc(NC(=O)CNC(=O)Cn2cnc3sc(C)c(C)c3c2=O)nc1C` gave RORA act -26.3, ERa SRC1 inh 48.0, BAP1 block inactive, SF-1 act -4.1, ERa coact pot 225.8* and ERb SRC1 inh 45.8.
For O=C1NC(Cc2c[nH]c3ccccc23)C(=O)N1CCOc1ccccc1 (configuration not stated) the results were RORA act -16.8, ERa SRC1 inh -5.7, BAP1 block inactive, SF-1 act 3.6, ERa coact pot 120.0 and ERb SRC1 inh -4.0.
Screening CCN(CC)c1ccc(NC(=O)c2cnn(CC)c2)cc1 returned ERa SRC1 inh 37.9, ERa coact pot 38.2 and ERb SRC1 inh 78.2*[fluorescence artefact?].
Cc1nn(CC(=O)Nc2ccc3c(c2)nc(CN2CCCC2)n3C)c(=O)c2ccccc12 was read as RORA act -18.0, ERa SRC1 inh 70.3*[fluorescence artefact?], BAP1 block inactive, SF-1 act 1.0, ERa coact pot 79.2 and ERb SRC1 inh 39.8.
For CCC(Sc1nc2cc3c(cc2c(=O)n1Cc1ccco1)OCO3)C(=O)Nc1ccccc1OC (configuration not stated) the results were RORA act 2.3, ERa SRC1 inh 87.7*[fluorescence artefact?], SF-1 act -13.3, ERa coact pot 144.0 and ERb SRC1 inh 31.8.

Bioassay records from PubChem.
